# Measured values as given in ChEMBL document CHEMBL5214971, “Multiple approaches to repurposing drugs for neuroblastoma” (Bioorg Med Chem, 2022).
# Tests used:
# SH-SY5Y = experiment: Anticancer activity against human SH-SY5Y cells assessed as reduction in cell viability incubated for 48 hrs by resazurin dye based fluorescence assay; format: functional
# Procedure, shortened: (§1)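 Cells seeded at 1×10^4 cells/well in DMEM/Ham's F12 (1:1, L-glutamine, 15 mM HEPES) with 10% FBS, 37°C, 5% CO2. Compounds in DMSO, 50 μM then two-fold over 8 further dilutions to 0.195 μM; 0.5% DMSO final. 48 h exposure. Resazurin 0.0125 mg/ml final, read 3 h (HT1080) or 8 h (SH-SY5Y, SK-N-AS) at Ex 544/Em 590 nm. Inhibition relative to DMSO control; triplicates, ≥2 experiments.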
# HT-1080 = experiment: Anticancer activity against human HT-1080 cells assessed as reduction in cell viability incubated for 48 hrs by resazurin dye based fluorescence assay; format: functional; conditions: HT-1080, 48 h; procedure, shortened: as §1
# SK-N-AS = experiment: Anticancer activity against human SK-N-AS cells assessed as reduction in cell viability incubated for 48 hrs by resazurin dye based fluorescence assay; format: functional; procedure, shortened: as §1
# [1] = target: Cathepsin D (Homo sapiens) (UniProt P07339); experiment: Inhibition of cathepsin D (unknown origin) using MCA labelled GKPILFFRLK(Dnp)-D-R-NH as substrate at 200 uM preincubated for 15 mins followed by substrate addition and measured after 2 hrs by fluorometer analysis; conditions: time 135.0 min
# [2] = Cytotoxicity against African green monkey Vero 76 cells assessed as reduction in cell viability; format: toxicity, cell-based; conditions: African green monkey (Chlorocebus sabaeus)
# [3] = Cytotoxicity against human HeLa cells assessed as reduction in cell viability incubated for 48 hrs by CellTiter Glo assay; format: toxicity, cell-based
# [4] = Cytotoxicity against human A549-ACE2 cells expressing ACE2 assessed as reduction in cell viability by CytoTox-Glo assay; format: toxicity, cell-based
# [5] = target: Calcium/calmodulin-dependent protein kinase type 1 (Homo sapiens) (UniProt Q14012); experiment: Inhibition of CAMK1 (unknown origin) at 1 uM by Adapta assay
# [6] = target: Maternal embryonic leucine zipper kinase (Homo sapiens) (UniProt Q14680); experiment: Inhibition of MELK (unknown origin) at 1 uM by Adapta assay
# Maternal embryonic leucine zipper kinase (Homo sapiens), sequence (Q14680 whole entry, looked up): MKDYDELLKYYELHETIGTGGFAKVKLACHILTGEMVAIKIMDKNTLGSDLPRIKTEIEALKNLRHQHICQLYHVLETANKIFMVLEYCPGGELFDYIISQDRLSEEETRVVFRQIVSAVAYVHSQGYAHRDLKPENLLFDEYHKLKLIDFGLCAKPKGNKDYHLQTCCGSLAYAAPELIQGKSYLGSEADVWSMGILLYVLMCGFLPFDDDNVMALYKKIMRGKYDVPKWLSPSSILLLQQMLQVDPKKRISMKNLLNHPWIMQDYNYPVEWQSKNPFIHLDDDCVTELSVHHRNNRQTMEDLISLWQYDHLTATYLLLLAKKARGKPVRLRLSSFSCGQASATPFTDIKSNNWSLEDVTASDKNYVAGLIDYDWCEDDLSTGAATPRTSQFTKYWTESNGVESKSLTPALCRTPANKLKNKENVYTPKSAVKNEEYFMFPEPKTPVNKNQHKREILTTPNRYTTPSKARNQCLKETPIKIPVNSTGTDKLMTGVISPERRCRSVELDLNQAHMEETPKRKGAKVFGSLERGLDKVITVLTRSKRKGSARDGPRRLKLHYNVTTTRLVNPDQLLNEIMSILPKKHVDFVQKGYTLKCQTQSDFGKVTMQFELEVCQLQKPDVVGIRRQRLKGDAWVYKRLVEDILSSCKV
# Cathepsin D (Homo sapiens), sequence (P07339 65-162 limits assumed): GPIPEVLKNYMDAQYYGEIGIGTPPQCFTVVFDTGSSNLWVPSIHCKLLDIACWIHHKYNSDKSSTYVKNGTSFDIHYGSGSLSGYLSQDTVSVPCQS
# Cathepsin D (Homo sapiens), sequence (P07339 169-412 limits assumed): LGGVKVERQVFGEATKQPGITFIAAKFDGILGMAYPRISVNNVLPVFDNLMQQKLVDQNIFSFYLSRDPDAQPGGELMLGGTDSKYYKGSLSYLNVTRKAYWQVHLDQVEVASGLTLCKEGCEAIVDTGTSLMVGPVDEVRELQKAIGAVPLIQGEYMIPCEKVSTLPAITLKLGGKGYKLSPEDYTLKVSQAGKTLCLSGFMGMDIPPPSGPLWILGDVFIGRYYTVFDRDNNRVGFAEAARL
# Calcium/calmodulin-dependent protein kinase type 1 (Homo sapiens), sequence (Q14012 whole entry, looked up): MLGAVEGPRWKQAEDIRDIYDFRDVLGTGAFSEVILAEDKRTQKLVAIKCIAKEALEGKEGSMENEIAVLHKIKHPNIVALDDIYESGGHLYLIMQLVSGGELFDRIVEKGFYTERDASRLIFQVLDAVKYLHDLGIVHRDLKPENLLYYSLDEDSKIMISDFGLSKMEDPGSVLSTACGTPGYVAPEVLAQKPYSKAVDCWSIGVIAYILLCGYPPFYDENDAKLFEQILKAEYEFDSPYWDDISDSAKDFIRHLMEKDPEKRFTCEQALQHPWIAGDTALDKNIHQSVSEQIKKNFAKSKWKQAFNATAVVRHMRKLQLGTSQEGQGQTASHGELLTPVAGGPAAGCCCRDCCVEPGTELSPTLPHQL
IC50 (SH-SY5Y) [µM],IC50 (HT-1080) [µM],IC50 (SK-N-AS) [µM],SMILES,also measured
8.57,29,–,CCN(CC)CCCC(C)Nc1c2ccc(Cl)cc2nc2ccc(OC)cc12 (centres undefined) [QUINACRINE],–
1.2,3.6,3.86,COc1ccc2nc3cc(Cl)ccc3c(Nc3ccc(O)c(CN4CCCC4)c3)c2c1,–
3.41,6.09,5.4,COc1ccc2nc3cc(Cl)ccc3c(Nc3cc(CN(C)C)c(O)c(CN(C)C)c3)c2c1,–
9.7,13.8,–,COc1ccc2nc3cc(Cl)ccc3c(Nc3cc(CN4CCCC4)c(O)c(CN4CCCC4)c3)c2c1,–

# Second part, the molecule before the results:
SMILES,IC50 (SH-SY5Y) [µM],IC50 (HT-1080) [µM],IC50 (SK-N-AS) [µM],also measured
CCCCCCCCc1ccc(CCC(N)(CO)CO)cc1 [FINGOLIMOD],4.71,–,6.11,–
CN1CCN(c2ccc(C(=O)Nc3n[nH]c4ccc(Cc5cc(F)cc(F)c5)cc34)c(NC3CCOCC3)c2)CC1 [ENTRECTINIB],1.6,–,4.47,–
Cc1ccc(S(=O)(=O)/C=C/C#N)cc1,0.85,–,1.23,–
O=C(Nc1ccc([N+](=O)[O-])cc1Cl)c1cc(Cl)ccc1O [NICLOSAMIDE],0.87,–,2.33,–
COc1ccc2nc3cc(Cl)ccc3c(Nc3cc(CN4CCCC4)c(O)c(CN4CCCC4)c3)c2n1 [PYRONARIDINE],1.7,4.23,3.45,inhibition [1]: > 50%; IC50 [2]: 1.3 µM; IC50 at 48 h [3]: 3.1 µM; IC50 [4]: > 10 µM; inhibition [5]: 35%; inhibition [6]: 31%
C[C@@H](Oc1cc(-c2cnn(C3CCNCC3)c2)cnc1N)c1c(Cl)ccc(F)c1Cl [CRIZOTINIB],0.92,–,12.1,–
